GASC-1 inh: inhibitors of human GASC-1 (JMJD2C) demethylase; 0.069% of 330,000 active; GST-JMJD2C(1-420) H3K9me3 demethylation, DELFIA europium; inhibition, % at 2.35 µM; AID 2099;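 active = more than half of a compound's replicate wells show inhibition beyond 50%, single wells judged on their own value; inconclusive = some, but no more than half, of replicates pass 50% inhibition; inactive = no replicate passes 50% inhibition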;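 note: signal counts dimethyl H3K9 product captured on neutravidin plate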
NR3A LBD binder: modulators (binders) of human NR3A ligand-binding domain | NR3A LBD differential scanning fluorimetry, Tm shift; 0% = protein alone, 100% = glycine-bound protein | Tm shift relative to glycine control, % at 25 µM | 2.5% of 340,000 active | AID 1259313;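 active = melting temperature shift of at least 10% of the positive control shift, at one fixed dose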
Rtt109 Vps75: blocks Candida albicans Rtt109/Vps75 acetyltransferase activity; Q5AAJ8; purified Rtt109/Vps75, ThioGlo CoA-SH fluorescence, 4 h; inhibition, % at 34.9 µM; 0.16% of 330,000 active; AID 540336;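 active = inhibition of at least 50% in every replicate; inconclusive = best replicate reaches 50% inhibition but some replicates fall short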
Target sequence (Q5AAJ8 whole entry, looked up): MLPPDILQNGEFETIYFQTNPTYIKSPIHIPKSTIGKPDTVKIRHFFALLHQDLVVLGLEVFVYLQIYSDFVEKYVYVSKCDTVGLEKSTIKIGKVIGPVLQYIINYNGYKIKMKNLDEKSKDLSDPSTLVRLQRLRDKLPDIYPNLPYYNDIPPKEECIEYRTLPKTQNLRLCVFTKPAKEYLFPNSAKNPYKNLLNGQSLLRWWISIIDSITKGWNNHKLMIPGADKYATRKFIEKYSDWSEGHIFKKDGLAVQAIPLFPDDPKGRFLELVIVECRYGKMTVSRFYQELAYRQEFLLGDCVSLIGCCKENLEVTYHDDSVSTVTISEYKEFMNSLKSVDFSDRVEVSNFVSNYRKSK
T cell HTS: T cell immune modulators affecting CD8 T cell-vesicle binding; 0.068% of 330,000 active; 2C CD8+ T cell-vesicle binding, flow cytometry; active compounds read low; response (vesicle binding), % at 7 µM;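 active = response, share of CD8 T cells binding vesicles, and their 90th percentile fluorescence all below set limits, cut at about 80% in these data, passing the limit was not always enough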;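 note: values below 100% mean blocked vesicle binding to the CD8+ T cells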
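Test system: purified 2C TCR transgenic mouse naive CD8+ T cells. Probe or stimulus: QL9-peptide-loaded Drosophila micro-vesicles bearing Ld, ICAM-1 and B7-1. Incubation: binding step 1.5 h, 37 °C, antibody labelling 20 min, ice. Measured by: flow cytometry of vesicle-bound cells.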
Hits are given with their value; 0 = inactive; ? = inconclusive; - = not tested or not shown; ! = not active in a repeat. A selection: hits, their analogues and other compounds. The true share with any hit is near 2.8%.

SMILES	GASC-1 inh	NR3A LBD binder	Rtt109 Vps75	T cell HTS
CCN1C(=O)[C@H]2[C@@H](c3ccc(-c4ccccc4)cc3)N[C@@](CC(C)C)(C(=O)OC)[C@H]2C1=O	0	0	0	0
Cc1cc(Cl)ccc1NC(=O)C(=O)N/N=C/c1ccc2c(c1)OCO2	0	0	0	0
O=C1C2C3C=CC(C4CC34)C2C(=O)N1CCCCN1CCN(c2ccc(F)cc2)CC1 (stereo not given)	0	0	0	0
O=C(NC(=S)Nc1ncc(Br)cc1Br)c1ccccc1	0	0	0	0
O=C(Cc1c(F)cccc1Cl)NNC(=O)c1ccncc1	0	0	0	0
Cc1nc2ccccc2nc1N1CCCCC1	-	0	0	-
O=C(c1ccc(C#CC2(O)CCCCC2)cc1)N1CCN(Cc2ccccc2)CC1	0	0	0	0
O=C(CN1C(=O)S/C(=C\c2ccc(O)cc2)C1=O)c1ccccc1	0	10	0	0
Cc1ccc(S(=O)(=O)ON2C(=O)c3ccccc3C2=O)c(C)c1	0	22	0	0
CCOC(=O)N1CCC(NC(=O)C2=C(C)C(=O)OC23CCC(C)CC3)CC1 (stereo not given)	0	0	0	0
N#C/C(=N\Nc1cccc(C(F)(F)F)c1)C(=O)c1ccsc1	0	16.4	0	0
COc1cc(NC(=O)CN2C(=O)COc3ccccc32)cc(OC)c1	-	0	0	-
C=CCn1c(COc2ccccc2)nc2ccccc21	0	0	0	0
COC(=O)CNC(=O)/C=C/c1cc(Br)ccc1OC	0	0	0	0
CN(/N=C/c1cc(Cl)cc(Cl)c1O)C(=S)NC(C)(C)C	0	31	0	0
COc1ccc(/C=N\NC(=O)c2cc3c(ccc4ccccc43)o2)cc1O	0	25.4	0	0
Cc1ccc(-c2cc(Cc3ccncc3)c(=O)[nH]n2)cc1	0	0	0	0
CCCCC[C@H](O)/C=C/[C@H]1CCC(=O)[C@@H]1CCCCCCC(=O)N1CCCCC1CO (stereo not given in full)	0	0	0	0
COCCNC(=O)c1ccc(Cl)c(S(=O)(=O)Nc2cccc(C)c2C)c1	0	0	0	0
Cc1cc(C)cc(N2C(=O)CC(N3CCOCC3)C2=O)c1 (stereo not given)	0	11	0	0
Cn1c(SCc2ccccn2)nc2c1c(=O)[nH]c(=O)n2C	0	0	0	0
Oc1ccc(C=NN=Cc2ccco2)c(O)c1	-	0	0	-
CCN(CC)CCCNc1nc2cc(OC)c(OC)cc2c2nc(-c3cccnc3)nn12	0	0	79	0
CC(C)OCC1CC(CC(=O)Nc2ccc([N+](=O)[O-])cc2)C(=O)O1 (stereo not given)	0	18	0	0
Cn1c(=O)[nH]c(=O)c2c1nc1n2CCN1Cc1ccccc1	0	0	0	0
SMILES	GASC-1 inh	NR3A LBD binder	Rtt109 Vps75	T cell HTS
C/C(=N/NS(=O)(=O)c1cc(C)ccc1C)c1c[nH]c2ccccc12	0	29	0	0
COCCCNC(=O)CCc1nc2cccnc2n1Cc1ccccc1	0	0	0	0
O=C(Cc1ccc(S(=O)(=O)N2CCOCC2)s1)Nc1cc(Cl)ccc1Cl	0	0	0	0
O=C(NCC1CCN(Cc2ccccc2F)CC1)Nc1cc(F)ccc1F	0	0	0	0
Oc1ccc(-c2cnc3ccccc3n2)cc1	0	37	0	0
CCOc1cc(CNCC(C)C)c(Cl)cc1OCC(=O)Nc1ccccc1	0	0	0	0
COc1ccc(NS(=O)(=O)c2ccc(C)c(C(=O)N3CC(C)OC(C)C3)c2)cc1 (stereo not given)	0	11.5	0	0
O=C(Nc1nc(-c2cc(Cl)sc2Cl)cs1)c1ccc(Br)s1	0	0	0	0
CCO[C@H]1OC(C(=O)O)=C[C@@H](c2cn(C(C)=O)c3ccccc23)[C@@H]1CCCO	0	12.9	0	0
CC(C)(C)c1ccc2c(c1)C(=O)c1ccccc1C2=O	0	24	0	0
O=C1/C(=C/c2ccc([N+](=O)[O-])cc2)Oc2cc(O)ccc21	0	0	-	0
Oc1ccc(N=Nc2ccc3ccccc3c2)cc1	0	23.6	0	0
c1ccc(Cn2ccnc2SCc2nnc(-c3ccccc3)o2)cc1	0	10.5	0	0
C[C@H](CO)N1C[C@H](C)[C@@H](CN(C)C(=O)Nc2ccc3c(c2)OCO3)Oc2c(NC(=O)Cc3ccccc3)cccc2C1=O	-	0	0	0
O=C(OCc1csc(-c2ccccc2)n1)c1ccc(O)cc1	0	20	0	0
COC(=O)c1ccc(NC(=S)NCCc2ccccc2C)cc1	0	29	0	0
O=C(c1ccccc1)c1nn(-c2ccc(Cl)cc2)c(=O)cc1C(F)(F)F	0	0	0	0
O=[N+]([O-])c1cccc(/C=N/Nc2cc(Cl)nc(-c3ccccc3)n2)c1	0	28	0	0
CCN1/C(=C/c2ccc3cc(C)cc(C)c3[n+]2CC)Sc2cc(C)ccc21	-	0	82	-
Cc1onc(-c2ccccc2Cl)c1C(=O)OCC(=O)c1ccc2c(c1)OCCO2	0	12	0	0
CCN(C[C@H]1N[C@@](Cc2ccccc2)(C(=O)OC)[C@H]2C(=O)N(Cc3ccccc3)C(=O)[C@@H]12)S(=O)(=O)c1ccccc1	61	0	0	0
COc1cccc(NCc2cc(=O)oc3cc(-c4ccccc4)c(O)cc23)c1	0	28	0	0
Cc1cccc(-n2ncc3c(=O)[nH]c(SCC(=O)N4CC(=O)Nc5ccccc54)nc32)c1	0	0	0	0
CCCCN([C@H](CO)C(C)C)S(=O)(=O)c1ccccc1Br	-	0	0	-
O=C(NC(NC(=S)Nc1cccc(Cl)c1)C(Cl)(Cl)Cl)OCc1ccccc1 (stereo not given)	0	29	0	0
SMILES	GASC-1 inh	NR3A LBD binder	Rtt109 Vps75	T cell HTS
O=C(NCc1ccc2c(c1)OCO2)c1cc(-c2cc(Cl)ccc2O)n[nH]1	0	11.2	0	0
Cc1cccc(NC(=S)N/N=C/c2cccc([N+](=O)[O-])c2)c1	0	150	0	0
Cc1cc(CNC(=O)c2cccc3c2C(=O)c2ccc(-c4ccc(F)cc4OCc4ccccc4)cc2S3(=O)=O)c(C(F)(F)F)o1	-	17	0	0
CCC(CO)Oc1cc(NCc2ccc(C(C)(C)C)cc2)c2ncn(C(C)C)c2c1 (stereo not given)	0	0	0	0
COc1ccc(C)cc1S(=O)(=O)N(CC(=O)Nc1cccc([N+](=O)[O-])c1)c1ccc(C)c(C)c1	0	33	0	0
O=C(O)Cn1c(=O)c(F)cn(C2CCCO2)c1=O (stereo not given)	0	0	0	0
CCc1nnc(NC(=O)c2ccc(-c3cccc(C(F)(F)F)c3)o2)s1	0	0	0	0
N#Cc1c(NC(=O)COC(=O)c2ccc(O)cc2O)sc2c1CCC2	0	0	0	0
O=C(Nc1ccc(S(=O)(=O)N2CCCC2)cc1)c1ccc([N+](=O)[O-])cc1	0	26.6	0	0

Bioassay records deposited in PubChem by several laboratories.
